According to ChEMBL document CHEMBL3808288, “Identification and in Vivo Evaluation of Liver X Receptor β-Selective Agonists for the Potential Treatment of Alzheimer's Disease” (J Med Chem, 2016):
Active and inactive are the calls of the source. The calls are words filed in the database; no cut-off is given here.

Key:
Rhesus monkey [1] = assay: Increase in amyloid beta40 in CSF of rhesus monkey at 5 mg/kg, po administered for 2 weeks; format: functional, organism-based; conditions: Macaca mulatta
Rhesus monkey [2] = assay: Increase in amyloid beta42 in CSF of rhesus monkey at 10 mg/kg, po administered for 2 weeks; format: functional, Macaca mulatta
Mus musculus [3] = assay: Toxicity in Tg2576 transgenic mouse assessed as increase in plasma triglyceride level at 10 mg/kg, sc dosed for 3 weeks; format: organism-based; conditions: in vivo, 504 h
In short: (§1)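 12-month-old Tg2576 mice were dosed subcutaneously for three weeks. Brain was assayed for ABCA1 protein, soluble apoE and DEA-soluble Aβ, and plasma and liver were assayed for triglycerides. Groups were compared with vehicle by ANOVA.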

Rhesus monkey [4] = assay: Increase in amyloid beta40 in CSF of rhesus monkey at 10 mg/kg, po administered for 2 weeks; format: functional, Macaca mulatta
Mus musculus [5] = assay: Toxicity in Tg2576 mouse assessed as increase in liver triglyceride level at 10 mg/kg, sc dosed for 3 weeks; format: organism-based; conditions: in vivo, 504 h; in short: as §1
Rhesus monkey [6] = assay: Increase in amyloid beta42 in CSF of rhesus monkey at 5 mg/kg, po administered for 2 weeks; format: functional, organism-based; conditions: Macaca mulatta

O=S(=O)(c1ccccc1)N(CC(F)(F)F)c1ccc(C(O)(C(F)(F)F)C(F)(F)F)cc1 [T091317]
Activity (Rhesus monkey [1]): inactive | Activity (Rhesus monkey [2]): 25% | Activity (Mus musculus [3]): Toxic | Activity (Rhesus monkey [4]): 25% | Activity (Mus musculus [5]): Toxic | Activity (Rhesus monkey [6]): inactive
